Calls of active or inactive are those of the source. The rule behind the calls is not given here.
Tests used:
Assay type in all cases: functional, cell-based
[1] = Cytotoxicity against human K562 cells assessed as growth inhibition after 48 hrs by SRB assay; conditions: K562, 48 h
[2] = Cytotoxicity against human HL60 cells assessed as growth inhibition after 48 hrs by SRB assay; conditions: HL-60, 48 h
[3] = Cytotoxicity against human HeLa cells assessed as growth inhibition after 48 hrs by SRB assay
[4] = Cytotoxicity against human A549 cells assessed as growth inhibition after 48 hrs by SRB assay; conditions: A549, 48 h
HepG2 [5] = assay: Lipid lowering activity in human HepG2 cells assessed as decrease in oleic acid elicited lipid accumulation at 10 uM treated 12 hrs post oleic acid addition measured 6 hrs post dose by oil-red O staining method
Method in brief: (§1)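 HepG2 cells (ATCC origin) grown in DMEM with 10% FBS and penicillin/streptomycin to 70–80% confluence. They were loaded with 100 μM oleic acid in DMEM for 12 h, then exposed for 6 h to 10 μM compound, lovastatin as positive control, or oleic acid alone. Read-outs were Oil-Red O staining (n = 8) or TC/TG determination (n = 3). Each experiment was repeated at least three times; means ± SEM.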

HepG2 [6] = assay: Lipid lowering activity in human HepG2 cells assessed as decrease in total cholesterol level at 10 uM treated 12 hrs post oleic acid addition measured 6 hrs post dose; method in brief: as §1
HepG2 [7] = assay: Lipid lowering activity in human HepG2 cells assessed as decrease in triglyceride level at 10 uM treated 12 hrs post oleic acid addition measured 6 hrs post dose; method in brief: as §1

Compound | IC50 [1] [µM] | IC50 [2] [µM] | IC50 [3] [µM] | IC50 [4] [µM] | Activity (HepG2 [5]) | Activity (HepG2 [6]) | Activity (HepG2 [7])
NC(=O)c1cn(CCO)c([C@@H](O)c2ccccc2)cc1=O | > 50 | > 50 | > 50 | > 50 | – | – | –
COC(=O)c1c[nH]c([C@@H](O)c2ccccc2)cc1=O | > 50 | > 50 | > 50 | > 50 | Active | Active | Active
NC(=O)c1c[nH]c([C@@H](O)c2ccccc2)cc1=O | > 50 | > 50 | > 50 | > 50 | Active | Active | Active
CC(=O)O[C@@H](c1ccccc1)c1cc(=O)c(C(N)=O)cn1CCO | > 50 | > 50 | > 50 | > 50 | Active | Active | Active
CC(C)CC(=O)NC(=O)c1cn(CCO)c([C@@H](O)c2ccccc2)cc1=O | > 50 | > 50 | > 50 | > 50 | – | – | –
CC(=O)O[C@@H](c1ccccc1)c1cc(=O)c(C(=O)NC(=O)CC(C)C)cn1CCO | > 50 | > 50 | > 50 | > 50 | Active | Active | Active
CC(C)CC(=O)NC(=O)c1c[nH]c([C@@H](O)c2ccccc2)cc1=O | > 50 | > 50 | > 50 | > 50 | – | – | –

Source: ChEMBL document CHEMBL3861970, “Penipyridones A-F, Pyridone Alkaloids from Penicillium funiculosum” (J Nat Prod, 2016)
